Like-named read-outs stand apart in the source and are kept apart here.
What was measured:
HMLER-shEcad cells [1] = test: MTT cytotoxicity assay, breast CSC-enriched cells; assay type: cell-based; conditions: read-out: HMLER-shEcad IC50/nM
HMLER cells = test: MTT cytotoxicity assay, bulk breast cancer cells; assay type: cell-based; conditions: read-out: HMLER IC50/nM
[2] = test system: HMLER-shEcad mammospheres; conditions: cited from earlier work
MCF10A spheroids [3] = test: Non-tumorigenic spheroid viability; assay type: cell-based; conditions: Homo sapiens, MCF-10A, read-out: IC50, MCF10A spheroid viability
MCF10A spheroids [4] = test: Non-tumorigenic spheroid formation inhibition; assay type: cell-based; conditions: IC20 value for 5 days
How it was run: (§1)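 HMLER-shEcad or MCF10A cells were grown as mammospheres/spheroids with test compound at its IC20 for 5 days. Spheres were assessed by inverted microscope with bright-field imaging (×20), and formation was quantified against untreated cells. SD, Student t-test.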

HMLER-shEcad cells [5] = conditions: read-out: HMLER-shEcad IC50/nM; 72 h incubation; cited from earlier work
[6] = test system: HMLER-shEcad mammospheres; test: Mammosphere formation inhibition; assay type: cell-based; conditions: IC20 value for 5 days
How it was run: as §1

[7] = 72 h incubation, mean of three independent experiments ± SD

Structure (SMILES): Cc1cnc2c(ccc3c(C)c(C)cnc32)c1C [3,4,7,8-Tetramethyl-1,10-phenanthroline]
- IC50 (HMLER-shEcad cells [1]; 72 h): 720 ± 84 nM
- IC50 (HMLER cells; 72 h): 785 ± 10 nM

Structure (SMILES): N.N.[Cl][Pt][Cl] [Cisplatin]
- IC50 (HMLER-shEcad cells [1]; [7]): 5640 ± 304 nM
- IC50 (HMLER cells; [7]): 2565 ± 21 nM

Structure (SMILES): O=C(O)Cc1ccccc1Nc1c(Cl)cccc1Cl [Diclofenac]
- effect on number or size of HMLER-shEcad mammospheres formed [2]: does not significantly affect

Structure (SMILES): Cc1cnc2c(ccc3c(C)c(C)cnc32)c1C.[Cl][Mn][Cl] [Mn(3,4,7,8-tetramethyl-1,10-phenanthroline)Cl2]
- IC50 (HMLER-shEcad cells [1]; [7]): 170 ± 14 nM
- IC50 (HMLER cells; [7]): 163 ± 21 nM

Structure (SMILES): [Cl][Mn][Cl] [MnCl2·4H2O]
- IC50 (HMLER-shEcad cells [1]; [7]): 7760 ± 318 nM

Structure (SMILES): CC[C@@H](C(=O)[C@@H](C)[C@@H](O)[C@H](C)[C@@H]1O[C@@H]([C@@H](CC)C(=O)O)CC[C@@H]1C)[C@H]1O[C@]2(C=C[C@@H](O)[C@]3(CC[C@@](C)([C@H]4CC[C@](O)(CC)[C@H](C)O4)O3)O2)[C@H](C)C[C@@H]1C [Salinomycin]
- IC50 (MCF10A spheroids [3]): 14900 ± 500 nM
- decrease in number of MCF10A spheroids formed (MCF10A spheroids [4]): 40%
- IC50 (HMLER-shEcad cells [5]): 4200 ± 400 nM
- decrease in number of HMLER-shEcad mammospheres formed compared to the untreated control [6]: 53%

Reference: publication PMC6764274 (Chemical Science, 2019)
